“And” between values parts separate entries of the source, which are not always exact repeats. Identical values can stand only once. The source made the active and inactive calls.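 The calls were made as follows: active = compound needing at most 10 µM to cut the imipenem dose that stops bacterial growth fourfold; inactive = the rest.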
How the values were obtained:
[1] = growth inhibition synergy, Acinetobacter plus imipenem – strain YMC07/8/B3323, clinical isolate, powder samples, late-stage follow-up (AID 624096); conditions: VIM-2 Acinetobacter YMC07/8/B3323 growth with imipenem, OD590; measured here: max imipenem potentiation fold; stronger effect = higher value
Outline: (§1)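 Material: Acinetobacter cells in broth microdilution | Medium: CAMHB | Also added: Imipenem, two-fold titration | Dosing: Compound two-fold series crossed with imipenem | Schedule: Growth of at least 18 h, aerobic, 37 °C | Detection: OD590 turbidity | Read-out: CLSI MIC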

[2] = system: VIM-2 Acinetobacter YMC07/8/B3323 growth with imipenem, OD590; assay: as above
Outline: as §1

Row | MIC [2] | Structure (SMILES) | fold potentiation [1]
1 | 6.25 µM | CN1CCN(C(=O)CN2C(=O)/C(=C/c3c(Cl)cccc3Cl)SC2=S)CC1 | 16
2 | > 50 µM (inactive) | O=C(O)CN1C(=O)/C(=C/c2c(F)c(F)c(F)c(F)c2F)SC1=S | 2
3 | 3.12 µM | CN1CCN(NC(=O)CN2C(=O)/C(=C/c3c(C(F)(F)F)ccc(Cl)c3Cl)SC2=S)CC1 | 32
4 | 3.12 µM | CC(C)(C)OC(=O)N1CCN(NC(=O)CN2C(=O)/C(=C/c3c(Cl)cccc3Cl)SC2=S)CC1 | 16
5 | 3.12 µM and 6.25 µM | CN1CCN(NC(=O)CN2C(=O)/C(=C/c3c(Cl)cccc3Cl)SC2=S)CC1 | 32
6 | > 50 µM (inactive) | O=C(O)CN1C(=O)/C(=C/c2ccc([N+](=O)[O-])cc2)SC1=S | 2
7 | > 25 µM (inactive) | CN1CCN(NC(=O)[C@H](Cc2ccccc2)N2C(=O)/C(=C/c3c(Cl)cccc3Cl)SC2=S)CC1 | 8
8 | 0.781 µM | CC(C)(C)OC(=O)N1CCN(NC(=O)CN2C(=O)/C(=C/c3c(Cl)ccc(Cl)c3Cl)SC2=S)CC1 | 16
9 | 1.56 µM | Cc1cc(C)n(NC(=O)CN2C(=O)/C(=C/c3c(Cl)cccc3Cl)SC2=S)c(=O)c1 | 32
10 | 12.5 µM (inactive) | O=C(O)CN1C(=O)/C(=C/c2c(Cl)cccc2Cl)SC1=S | 16
11 | > 50 µM (inactive) | Cc1cc(C)c(/C=C2\SC(=S)N(CC(=O)O)C2=O)c(C)c1 | 
12 | > 50 µM (inactive) | CN1CCN(NC(=O)CN2C(=O)/C(=C/c3cccnc3)SC2=S)CC1 | 4
13 | 1.56 µM | CN1CCN(NC(=O)C(Cc2ccc(Cl)cc2)N2C(=O)/C(=C/c3c(Cl)ccc(Cl)c3Cl)SC2=S)CC1 (stereo unspecified) | 32
14 | > 50 µM (inactive) | CN1CCN(NC(=O)CN2C(=O)/C(=C/c3c(F)c(F)c(F)c(F)c3F)SC2=S)CC1 | 2
15 | 3.12 µM | O=C(CN1C(=O)/C(=C/c2c(Cl)cccc2Cl)SC1=S)NN1CCN(C(=O)c2ccccc2)CC1 | 16
16 | 3.12 µM | O=C(CN1C(=O)/C(=C/c2c(Cl)ccc(Cl)c2Cl)SC1=S)NN1CCCCC1 | 16
17 | > 50 µM (inactive) | O=C(O)CN1C(=O)/C(=C/c2c(F)cccc2F)SC1=S | 2
18 | > 50 µM (inactive) | O=C(CN1C(=O)/C(=C/c2c(Cl)ccc(Cl)c2Cl)SC1=S)N1CCN(c2ccccc2Cl)CC1 | 
19 | 3.12 µM | CN1CCN(NC(=O)CN2C(=O)/C(=C/c3c(F)cccc3C(F)(F)F)SC2=S)CC1 | 2
20 | > 25 µM (inactive) | CN1CCN(NC(=O)CN2C(=O)/C(=C/c3c(F)cccc3F)SC2=S)CC1 | 4
21 | 6.25 µM | O=C(CN1C(=O)/C(=C/c2c(Cl)cccc2Cl)SC1=S)NCc1ccncc1 | 16

Row | MIC [2] | Structure (SMILES) | fold potentiation [1]
22 | 0.781 µM and 1.56 µM and 0.391 µM | CN1CCN(NC(=O)CN2C(=O)/C(=C/c3c(Cl)ccc(Cl)c3Cl)SC2=S)CC1 | 32 and 16
23 | 1.56 µM | CC(C)C(C(=O)NN1CCN(C)CC1)N1C(=O)/C(=C/c2c(Cl)ccc(Cl)c2Cl)SC1=S (stereo unspecified) | 32
24 | > 50 µM (inactive) | CN1CCN(NC(=O)CN2C(=O)/C(=C/c3ccc(Cl)cc3)SC2=S)CC1 | 
25 | 6.25 µM | CC(C)(C)OC(=O)N1CCN(C(=O)CN2C(=O)/C(=C/c3c(Cl)ccc(Cl)c3Cl)SC2=S)CC1 | 16
26 | 1.56 µM | O=C(CN1C(=O)/C(=C/c2c(Cl)ccc(Cl)c2Cl)SC1=S)NCc1ccccn1 | 16 and 32
27 | 12.5 µM (inactive) | CCN(CC)OC(=O)CN1C(=O)/C(=C/c2c(Cl)cccc2Cl)SC1=S | 8
28 | 6.25 µM | O=C(CN1C(=O)/C(=C/c2c(Cl)cccc2Cl)SC1=S)NCc1ccccn1 | 16
29 | > 50 µM (inactive) | O=C(O)CN1C(=O)/C(=C/c2ccccc2Br)SC1=S | 2
30 | > 50 µM (inactive) | O=C(CN1C(=O)/C(=C/c2c(Cl)cccc2Cl)SC1=S)Nc1cc([N+](=O)[O-])ccc1O | 
31 | > 50 µM (inactive) | CN1CCN(NC(=O)CN2C(=O)/C(=C/c3ccc(F)cc3)SC2=S)CC1 | 
32 | > 50 µM (inactive) | CN1CCN(NC(=O)CN2C(=O)/C(=C/c3ccccc3Br)SC2=S)CC1 | 4
33 | 3.12 µM | CN1CCN(NC(=O)CN2C(=O)/C(=C/c3c(Cl)ccc(C(F)(F)F)c3Cl)SC2=S)CC1 | 16
34 | > 50 µM (inactive) | CN1CCN(NC(=O)CN2C(=O)/C(=C/c3c(F)cccc3Br)SC2=S)CC1 | 2
35 | > 50 µM (inactive) | CCOC(=O)/C=C1\SC(=S)N(CC(=O)NN2CCN(C)CC2)C1=O | 2
36 | 1.56 µM and 0.781 µM | CN1CCN(C(=O)CN2C(=O)/C(=C/c3c(Cl)ccc(Cl)c3Cl)SC2=S)CC1 | 16 and 32
37 | 6.25 µM | O=C(O)CN1C(=O)/C(=C/c2c(Cl)ccc(Cl)c2Cl)SC1=S | 16
38 | 3.12 µM | O=C(CN1C(=O)/C(=C/c2c(Cl)cccc2Cl)SC1=S)NN1CCCCC1 | 16
39 | 6.25 µM | O=C(O)CN1C(=O)/C(=C/c2c(Cl)ccc(C(F)(F)F)c2Cl)SC1=S | 8
40 | 3.12 µM | O=C(CN1C(=O)/C(=C/c2c(Cl)cccc2Cl)SC1=S)NN1CCN(Cc2ccccc2)CC1 | 
41 | 6.25 µM | O=C(CN1C(=O)/C(=C/c2c(Cl)cccc2Cl)SC1=S)Nc1cccnc1 | 16
42 | > 50 µM (inactive) | O=C(CN1C(=O)/C(=C/c2c(Cl)cccc2Cl)SC1=S)NN1CCN(S(=O)(=O)c2ccc(Cl)cc2)CC1 | 2

Row | MIC [2] | Structure (SMILES) | fold potentiation [1]
43 | > 50 µM (inactive) | O=C(O)CN1C(=O)/C(=C/c2c(F)cccc2Cl)SC1=S | 2
44 | > 50 µM (inactive) | O=C(O)CN1C(=O)/C(=C/c2ccc(F)cc2)SC1=S | 
45 | > 25 µM (inactive) | O=C(O)CN1C(=O)/C(=C/c2c(F)cccc2C(F)(F)F)SC1=S | 2
46 | > 50 µM (inactive) | O=C(O)CN1C(=O)/C(=C/c2cccnc2)SC1=S | 
47 | 0.195 µM | C[N+]1(OS(C)(=O)=O)CCN(NC(=O)CN2C(=O)/C(=C/c3c(Cl)ccc(Cl)c3Cl)SC2=S)CC1 | 32
48 | > 50 µM (inactive) | CCOC(=O)/C=C1\SC(=S)N(CC(=O)O)C1=O | 
49 | 6.25 µM | CC(=O)N1CCN(NC(=O)CN2C(=O)/C(=C/c3c(Cl)cccc3Cl)SC2=S)CC1 | 32
50 | > 50 µM (inactive) | CN1CCN(NC(=O)CN2C(=O)/C(=C/c3ccc4ccccc4n3)SC2=S)CC1 | 
51 | > 50 µM (inactive) | O=C(O)CN1C(=O)/C(=C/c2ccc(Cl)cc2)SC1=S | 2
52 | 3.12 µM | O=C(CN1C(=O)/C(=C/c2c(Cl)cccc2Cl)SC1=S)NN1CCNCC1 | 16
53 | > 50 µM (inactive) | O=C(O)CN1C(=O)/C(=C/c2ccc3ccccc3n2)SC1=S | 
54 | 1.56 µM | CN1CCN(NC(=O)C(Cc2ccccc2)N2C(=O)/C(=C/c3c(Cl)ccc(Cl)c3Cl)SC2=S)CC1 (stereo unspecified) | 32
55 | > 25 µM (inactive) | Cc1ccc(S(=O)(=O)N2CCN(NC(=O)CN3C(=O)/C(=C/c4c(Cl)cccc4Cl)SC3=S)CC2)cc1 | 
56 | 0.781 µM | O=C(CN1C(=O)/C(=C/c2c(Cl)ccc(Cl)c2Cl)SC1=S)NN1CCNCC1 | 32
57 | > 25 µM (inactive) | Cc1cc(C)c(/C=C2\SC(=S)N(CC(=O)NN3CCN(C)CC3)C2=O)c(C)c1 | 4
58 | 6.25 µM | O=C(O)CN1C(=O)/C(=C/c2c(C(F)(F)F)ccc(Cl)c2Cl)SC1=S | 16
59 | > 50 µM (inactive) | CN1CCN(NC(=O)CN2C(=O)/C(=C/c3ccc([N+](=O)[O-])cc3)SC2=S)CC1 | 
60 | 6.25 µM | CC(C)N1CCN(NC(=O)CN2C(=O)/C(=C/c3c(Cl)cccc3Cl)SC2=S)CC1 | 32
61 | > 50 µM (inactive) | O=C(O)CN1C(=O)/C(=C/c2c(F)cccc2Br)SC1=S | 2
62 | 3.12 µM | CN1CCN(NC(=O)CN2C(=O)/C(=C/c3c(F)cccc3Cl)SC2=S)CC1 | 32

Reference: PubChem BioAssay AID624096 (The Scripps Research Institute Molecular Screening Center, 2012)
